The data set deals with MS2 coat protein. Nature of the data set: apparent Kd, MS2 coat protein; higher = weaker binding; RNA-MaP array. In short, it runs like this: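 Apparent Kd was taken as the median of binding curves fitted cluster by cluster. The designed RNAs were made by transcription of sequenced DNA templates on an Illumina sequencing chip and exposed to fluorescently labeled MS2 coat protein (1.5 nM to 3 μM) at room temperature, with or without input ligand, for 0.8–1.5 h at the lowest and 10–20 min at the highest concentrations. Any design measured on fewer than 10 clusters was left out.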

Setting [1] is: designed as: ON switch for flavin mononucleotide, no ligand.
Setting [2] is: ligand present: flavin mononucleotide, designed as: ON switch for flavin mononucleotide.
The mark [3] stands for this setting: designed as: OFF switch for flavin mononucleotide, no ligand.
Setting [4] is: ligand present: flavin mononucleotide, designed as: OFF switch for flavin mononucleotide.
The mark [5] stands for this setting: designed as: OFF switch for tryptophan, no ligand.
Where [6] appears, read: ligand present: tryptophan, designed as: OFF switch for tryptophan.

The term apparent Kd denotes the concentration giving half-maximal binding under the conditions of the assay. Regarding “GCUCUAAGGGAGAAGGUCAUGUCGCAUCUUAGCGUUCACAUGAGGAUCACCCAUGUUAACUGUGUGAAGGAUAUCCUAGGCUGU”, the “apparent Kd” value worked out at 358 nM under setting [1] and 125 nM under setting [2].

For the sequence “GUGACACAUGAGGAUCACCCAUGUCAGGAUAUAGGUCAGCAAAGUAACCAUGACGAGACUAGAAGGGACGCGUG”, the “apparent Kd” value is, setting by setting: under setting [3], 30.5 nM; under setting [4], 22.5 nM.

With “CCUUGUGUGAAGGAUAUAGGUUUAUGUUUCUGUCUAGAAGGUCACACAUGAGGAUCACCCAUGUAUAUCCUAGA”, the “apparent Kd” value under setting [3] was 18.3 nM and the “apparent Kd” value under setting [4] amounted to 51.6 nM.

With “GACAGGAAAGGAUAUACAAAAUAGAUCAAACGCACACAAAGACAUGAGGAUCACCCAUGUAGAAGGUACUGACA”, the “apparent Kd” value came to 11.3 nM under setting [3] and 9.76 nM under setting [4].

Take “CAACGGUUAGAGAAGGCAUAGUAAAGAAUUCAAUGAGGAUAUCUAAAGAAAUGUAUAGGUCUUUUACAUGAGGAUCACCCAUGU”: the “apparent Kd” value under setting [3] was determined as 17.6 nM and the “apparent Kd” value under setting [4] amounted to 9.47 nM.

For the sequence “AAUAUAAACGUCAGGAUAUUCACGAUAAACAAAUAGAAGAAGGGACAUGAGGAUCACCCAUGUAAACAUGAGUA”, the “apparent Kd” value is, setting by setting: under setting [3], 11.6 nM; under setting [4], 18.3 nM.

As to “AUAAAUAAUUCAGGAUAUUGCGAUCAAACAACAUGAGGAUCACCCAUGUCCGUAAACACAACAAGCAAGAAGGGAAAGAAUCAA”, the “apparent Kd” value was 24.6 nM under setting [1] and 14.6 nM under setting [2].

Consider “UCCGUUGUAGGAUAUACAUGAGGAUCACCCAUGUAAUGUGGGCAAUUAUAAACUUACUGUAGAAGGACAGAGUG”, for which the “apparent Kd” value was 493 nM under setting [3] and 555 nM under setting [4].

Consider “UCCAGCAACGAGAAGGUACACAUGAGGAUCACCCAUGUCCGUUGACCGUCUCCAUGGGCGAUGGGUAAGGAUAUCGGGCAGAUG”, for which the “apparent Kd” value is, setting by setting: under setting [1], 68.9 nM; under setting [2], 49.4 nM.

Consider “UGGUGGAAGACAUGAGGAUCACCCAUGUUCGUAGAUGCCGAGCAGGAUAUUAGAUCAUAAACCAGUAAGAAGGGCUGAGUGUCU”, for which the “apparent Kd” value is 31.8 nM under setting [1] and 26.1 nM under setting [2].

In the case of “GUUCGCUGAGGAUAUACAUGAGGAUCACCCAUGUUCAAGUCUCGUGACUGUUCCCAGCGUAGAAGGCAGCGGUG”, the “apparent Kd” value under setting [3] was 7.62 nM and the “apparent Kd” value under setting [4] amounted to 8.85 nM.

For the sequence “GUUGCACAUGAGGAUCACCCAUGUUUGGAUACCAGUCUCUGUAAUGACCCUUGGCAGCCACCAUAGACGCUUGAGUAGAGCCUGA”, the “apparent Kd” value was 15 nM (designed as: ON switch for theophylline, no ligand) and 16 nM (ligand present: theophylline, designed as: ON switch for theophylline).

As for “CCUGGGACAUGAGGAUCACCCAUGUGUGUUAUCGGUGCGUGAGAGGAUAUACACAGCGUCCGUUAGUAGAAGGCUCAUGAUGUA”, the “apparent Kd” value runs as follows: under setting [3], 88.3 nM; under setting [4], 52.5 nM.

“GAGGCAACGAUGGAGGAUAUACUAGGUAAUACAUGAGGAUCACCCAUGUGAGAAAGAGAGUACAUGUAGAAGGCCAGAUAUGCGGU”: the “apparent Kd” value was found to be 30.5 nM under setting [1] and 11.8 nM under setting [2].

As for “UGGAGAUAGACGGCCGCCACUAACAUGAGGAUCACCCAUGUCGUCACGAAUGGAUGGCCCUAGAAUAGGACCGGGUCCGGAUUCA”, the “apparent Kd” value under setting [5] turned out to be 33.6 nM and the “apparent Kd” value under setting [6] turned out to be 34.8 nM.

On to “GUACUGCAGUUAGGAUAUACCGGAGGAUUAUACACCUACUAACAUGAGGAUCACCCAUGUCUCUCGUAGAAGGAACAUAUUAGC”, for which the “apparent Kd” value stood at 20.9 nM under setting [1] and 16.5 nM under setting [2].

“CCAGCUAAAGGAUAUACUGCCGGUGUUAUGUAAUAAUUGCAACAUGAGGAUCACCCAUGUAGAAGGUAAGUGAA”: the “apparent Kd” value came out at 11 nM under setting [3] and 9.45 nM under setting [4].

For the sequence “UCGCCAUUGACGGCCGCCACUCAAUGGUCUUCUCUGAACAUAAUUAACAUGAGGAUCACCCAUGUGAGGACCGGGUCGGUUAGAC”, the “apparent Kd” value runs as follows: under setting [5], 19.5 nM; under setting [6], 32.3 nM.

In the case of “UCUAUUAACUAAGGAUAUAGAACAGGCCGGAUUUUGUUGCGUCUGACAUGAGGAUCACCCAUGUUCUAGAAGGUAGACUGCUGC”, the “apparent Kd” value reads like this: under setting [3], 13.3 nM; under setting [4], 11.7 nM.

“AUAAAAUGCUUAGGAUAUGUAACAGCAUGCACAUGAGGAUCACCCAUGUUAUAUUUAGUGGAAUGACAGAAGGAAGUAGAGACU”: the “apparent Kd” value is, setting by setting: under setting [1], 18.6 nM; under setting [2], 13.5 nM.
